We go through 5 compounds from ChEMBL document CHEMBL3259696, “Berberine and its metabolites: relationship between physicochemical properties and plasma levels after administration to human subjects” (J Nat Prod, 2014).

Structures are written as SMILES. Activity calls are given as the source filed them. The calls are words filed in the database; no cut-off is given here.

Series [1] is described as follows: 1-Octanol-water distribution coefficient, log D of the compound at pH 8.6 after 1 week by HPLC-ESIMS/MS analysis. Type of series: physicochemical. The gist of the method:
(§1)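 Shake-flask partition: analytes started at 0.1 mM in 0.1 M Na phosphate buffer (pH range 4.5 to 9). Buffer solution mixed 1:1 with buffer-presaturated 1-octanol and equilibrated 1 week under continuous stirring at 25 °C. After centrifugation the phases were separated, and the aqueous phase was diluted in mobile phase and quantified by HPLC-ESIMS/MS. LogD calculated from the aqueous-phase concentration.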

The nature of series [2]: 1-Octanol-water partition coefficient, log P of the compound at pH 8.6 after 1 week by HPLC-ESIMS/MS analysis. Type of series: physicochemical. The method in brief: as §1
The nature of series [3]: 1-Octanol-water distribution coefficient, log D of the compound at pH 4.5 after 1 week by HPLC-ESIMS/MS analysis. It is filed as physicochemical. The method in brief: as §1
A short description of series [4]: 1-Octanol-water partition coefficient, log P of the compound at pH 4.5 after 1 week by HPLC-ESIMS/MS analysis. It is filed as physicochemical. The method in brief:
as §1

Series [5] is described as follows: 1-Octanol-water partition coefficient, log P of the compound at pH 6 after 1 week by HPLC-ESIMS/MS analysis. It is filed as physicochemical. The gist of the method: as §1
Series [6] in a line: 1-Octanol-water partition coefficient, log P of the compound at pH 7 after 1 week by HPLC-ESIMS/MS analysis. It is filed as physicochemical. The gist of the method: as §1
Series [7] can be described thus: 1-Octanol-water distribution coefficient, log D of the compound at pH 7 after 1 week by HPLC-ESIMS/MS analysis. It is filed as physicochemical. The method in brief: as §1
Series [8] can be described thus: 1-Octanol-water distribution coefficient, log D of the compound at pH 6 after 1 week by HPLC-ESIMS/MS analysis. It is filed as physicochemical. The gist of the method: as §1
Series [9] can be described thus: Solubility of the compound in sodium phosphate buffer at pH 7 at 25 degC after 1 week by HPLC-ESIMS/MS analysis. Type of series: physicochemical. The method in brief: (§2)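 Solubility samples in sodium phosphate buffer at each pH were stirred continuously for 1 week at 25 °C. Solutions were passed through 0.45 μm regenerated-cellulose filters, diluted in mobile phase and quantified by HPLC-ESIMS/MS.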

Series [10] in a line: Dissociation constant, pKa of the compound. It is filed as physicochemical. The method in brief:
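pKa values predicted in silico for the ionizable groups of the parent and its metabolites, then compared with experimentally obtained values from earlier reports.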

Series [11] addresses Albumin (Bos taurus, UniProt P02769). Briefly: Binding affinity to bovine serum albumin by fluorescence quenching assay. It is filed as ADME. The note with it: cattle, isolated protein. The gist of the method:
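BSA at 1.0 × 10−5 mol L−1 in Tris-HCl buffer (0.05 M Tris, 0.15 M NaCl, pH 7.4), titrated with quencher from 0 to 2.4 × 10−5 mol L−1 in 0.2 × 10−5 steps at room temperature. Tryptophan emission recorded at 300–500 nm (excitation 295 nm; maximum at 340 nm). Binding constant KB obtained from a modified Stern–Volmer plot, assuming static quenching.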

Series [12] in a line: Solubility of the compound in sodium phosphate buffer at pH 4.5 at 25 degC after 1 week by HPLC-ESIMS/MS analysis. Type of series: physicochemical. The method in brief:
as §2

Series [13] in a line: Solubility of the compound in sodium phosphate buffer at pH 6 at 25 degC after 1 week by HPLC-ESIMS/MS analysis. It is filed as physicochemical. The method in brief:
as §2

Series [14] in a line: Solubility of the compound in sodium phosphate buffer at pH 8.6 at 25 degC after 1 week by HPLC-ESIMS/MS analysis. It is filed as physicochemical. The gist of the method:
as §2

Series [15] in a line: Dissociation constant, acidic pKa of the compound. Type of series: physicochemical.
Series [16] deals with Homo sapiens. Briefly: Tmax in human assessed as jatrorrhizine at 500 mg, po by HPLC-ESIMS/MS analysis. Conditions: in vivo. It is filed as ADME, organism-based.
Series [17] has as its system Homo sapiens. Briefly: Cmax at steady state in hypercholesterolemic patient assessed as demethyleneberberin at 15 mg/kg/day administered for 3 months by HPLC-ESIMS/MS analysis. On the set-up: dose 15 mg/kg/day. Type of series: ADME, organism-based. Conditions: in vivo.
The subject of series [18] is Homo sapiens. Briefly: Effect on HDL cholesterol level in hypercholesterolemic patient at 15 mg/kg/day administered for 3 months measured every month during compound treatment. It is filed as functional, organism-based.
The subject of series [19] is Plasma. Briefly: Cmax in human plasma assessed as berberrubine at 500 mg, po after 4 hrs by HPLC-ESIMS/MS analysis. Set-up: dose 500 mg, route oral. It is filed as ADME, organism-based. The note with it: in vivo.
Series [20] deals with Homo sapiens. Briefly: Hypolipidemic activity in hypercholesterolemic patient assessed as reduction of total cholesterol level at 15 mg/kg/day administered for 3 months measured every month during compound treatment. Type of series: functional, organism-based.
In series [21] the test system is Homo sapiens. Briefly: Tmax in human assessed as demethyleneberberin at 500 mg, po by HPLC-ESIMS/MS analysis. The note with it: in vivo. Type of series: ADME, organism-based.
A short description of series [22]: Tmax in human at 500 mg, po by HPLC-ESIMS/MS analysis. It is filed as ADME, organism-based. The note with it: in vivo.
Series [23] relates to Homo sapiens. Briefly: Cmax at steady state in hypercholesterolemic patient assessed as berberrubine at 15 mg/kg/day administered for 3 months by HPLC-ESIMS/MS analysis. On the set-up: dose 15 mg/kg/day. The note with it: in vivo. It is filed as ADME, organism-based.
Series [24] concerns Homo sapiens. Briefly: Hypolipidemic activity in hypercholesterolemic patient assessed as reduction of LDL cholesterol level at 15 mg/kg/day administered for 3 months measured every month during compound treatment. It is filed as functional, organism-based.
The subject of series [25] is Plasma. Briefly: Cmax in human plasma assessed as demethyleneberberin at 500 mg, po by HPLC-ESIMS/MS analysis. Conditions: in vivo. Type of series: ADME, organism-based. Set-up: dose 500 mg, route oral.
Series [26] can be described thus: Cmax at steady state in hypercholesterolemic patient at 15 mg/kg administered for 3 months by HPLC-ESIMS/MS analysis. Type of series: ADME, organism-based. On the set-up: dose 15 mg/kg. Conditions: human, in vivo.
A short description of series [27]: Dissociation constant, basic pKa of the compound. It is filed as physicochemical.
Series [28] relates to Homo sapiens. Briefly: Effect on total triglyceride level in hypercholesterolemic patient at 15 mg/kg/day administered for 3 months measured every month during compound treatment. It is filed as functional, organism-based.
Series [29] concerns Homo sapiens. Briefly: Cmax at steady state in hypercholesterolemic patient assessed as jatrorrhizine at 15 mg/kg/day administered for 3 months by HPLC-ESIMS/MS analysis. It is filed as ADME, organism-based. On the set-up: dose 15 mg/kg/day. Conditions: in vivo.
Series [30] concerns Plasma. Briefly: Cmax in human plasma assessed as jatrorrhizine at 500 mg, po by HPLC-ESIMS/MS analysis. Conditions: in vivo. Type of series: ADME, organism-based. On the set-up: dose 500 mg, route oral.
A short description of series [31]: Cmax in human plasma at 500 mg, po by HPLC-ESIMS/MS analysis. It is filed as ADME, organism-based. Set-up: dose 500 mg, route oral.
The test system of series [32] is Plasma. Briefly: Plasma concentration in human assessed as berberrubine at 500 mg, po after 24 hrs by HPLC-ESIMS/MS analysis. Type of series: ADME, organism-based. Conditions: in vivo.

Albumin, sequence (P02769 whole entry): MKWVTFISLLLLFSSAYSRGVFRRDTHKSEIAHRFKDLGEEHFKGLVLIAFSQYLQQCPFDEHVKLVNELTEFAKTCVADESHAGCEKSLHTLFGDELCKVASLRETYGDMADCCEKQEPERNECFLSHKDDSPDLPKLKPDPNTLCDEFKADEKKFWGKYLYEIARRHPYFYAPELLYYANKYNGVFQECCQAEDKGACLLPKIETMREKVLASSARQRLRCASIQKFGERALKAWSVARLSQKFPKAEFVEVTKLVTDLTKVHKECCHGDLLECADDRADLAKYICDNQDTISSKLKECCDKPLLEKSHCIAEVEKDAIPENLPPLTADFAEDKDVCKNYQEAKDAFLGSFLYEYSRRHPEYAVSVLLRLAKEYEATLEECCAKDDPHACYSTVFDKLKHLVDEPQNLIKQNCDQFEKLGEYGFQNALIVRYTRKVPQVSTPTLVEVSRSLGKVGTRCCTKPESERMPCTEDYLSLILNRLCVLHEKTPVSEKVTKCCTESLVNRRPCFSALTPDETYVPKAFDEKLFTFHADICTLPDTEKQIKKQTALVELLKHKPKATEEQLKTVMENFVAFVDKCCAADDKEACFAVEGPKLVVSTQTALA

What is called logD is the decadic logarithm of the distribution of all forms, ionised or not, between an organic phase and buffer at a given pH. A higher logD goes with a more lipophilic compound. Turning to `COc1ccc2cc3n(cc-2c1=O)CCc1cc2c(cc1-3)OCO2`, the logD at 168 h in series [1] was found to be 4.6; in [2], 1.6; in [3], 0.7; in [4], 0.6; in series [5], 1.3; in series [6] it was 1.5. Also, the logD at 168 h in series [7] stood at 2.9; in [8] it was 1.8.
In general, solubility refers to the dissolved amount per volume that the medium holds. A low value points to little dissolved substance. A word on the pKa: it is the negative logarithm of the acid dissociation constant. A lower pKa goes with a stronger acid or weaker base. Consider `COc1ccc2cc3[n+](cc2c1OC)CCc1cc(O)c(O)cc1-3.[Cl-]`, for which the logD at 168 h in series [1] is -0.3; in [2], -0.5; in series [3] it was -1.1; in series [4], -1.1; in series [5], -1.1; in series [6] it was -1.1. The logD at 168 h in series [7] and in series [8] was -1.1 each time. In addition, the solubility at 168 h in [9] was 3.7 mM; in [12], 0.2 mM; in series [13], 0.2 mM; in series [14], 6.5 mM. For the same compound, the pKa in [10] turned out to be 9.4. The Kb in series [11] stood at 1.98 ×10³ L/mol.
The Tmax is the time from dosing to the highest level. Broadly, the Cmax is the maximum level reached in the sampled fluid or tissue. Consider `COc1ccc2cc3[n+](cc2c1OC)CCc1cc2c(cc1-3)OCO2.[Cl-]` [BERBERINE CHLORIDE], for which the logD at 168 h in series [1], in [2], in series [3], in series [4], in series [5] and in series [6] was -1.2 each time. Besides, the logD at 168 h in series [7] and in series [8] was -1.2 throughout. For the same compound, the pKa in series [15] worked out at 2.47; in [27] it was 15.7. For the same compound, the Tmax in series [16] was 2 h; in series [21], 1 h; in series [22], 1 h. Besides, the Cmax in series [17] was 1.7 nM; in series [19] it was 1.4 nM; in series [23], 6.7 nM; in series [25], 0.14 nM; in series [29] it was 5.6 nM; in [30] it was 0.13 nM. In series [31], this compound displayed a Cmax of 0.07 nM. Moreover, the outcome in series [18] and in [28] was inactive. For the same compound, the outcome in series [20] and in [24] was Active. The solubility at 168 h in [9] was determined as 9 mM; in [12] it was 8.2 mM; in series [13], 7.6 mM; in series [14] it was 9.6 mM. The same compound gave a Kb in series [11] of 3.37 ×10³ L/mol. In series [26], this compound showed a Cmax at 3 months of 4 nM. For the same compound, the concentration in [32] came out at 0.15 nM.
Take `COc1ccc2cc3[n+](cc2c1O)CCc1cc2c(cc1-3)OCO2.[Cl-]` [BERBERRUBINE CHLORIDE]: the logD at 168 h in series [1] was 4.6; in series [2], 1.6; in [3], 0.01; in series [4], -0.02; in [5], 0.9; in series [6] it was 1.1. Besides, the logD at 168 h in [7] was found to be 2.5; in series [8] it was 1.4. The solubility at 168 h was found to be 1 mM in series [9], 4.2 mM in series [12], 2 mM in series [13] and 0.5 mM in series [14]. The pKa in [10] was found to be 5. The same compound yielded a Kb in series [11] of 1.51 ×10³ L/mol.
With `COc1cc2c(cc1O)CC[n+]1cc3c(OC)c(OC)ccc3cc1-2.[Cl-]` [JATRORRHIZINE CHLORIDE], the logD at 168 h in series [1] is 0.6; in series [2], 0.1; in series [3], -1.5; in series [4], -1.5; in [5], -1.5; in series [6] it was -1.2. Further, the logD at 168 h is -1.2 in series [7] and -1.5 in [8]. Besides, the solubility at 168 h in series [9] is 12.4 mM; in series [12], 1.5 mM; in [13], 1.3 mM; in series [14] it was 12.2 mM. The pKa in [10] was found to be 9.6. The Kb in [11] came to 1.73 ×10³ L/mol.
